ChEMBL document CHEMBL1124949, “4-(1,2,5,6-Tetrahydro-1-alkyl-3-pyridinyl)-2-thiazolamines: a novel class of compounds with central dopamine agonist properties” (J Med Chem, 1990)
Active and inactive are the calls of the source. The calls are words filed in the database; no cut-off is given here.

Experiments:
D(2) dopamine receptor [1] = biological target: T1, D(2) dopamine receptor (Rattus norvegicus, UniProt P61169); assay: Inhibition of [3H]N-propylnorapomorphine binding to Dopamine receptor D2 of rat striatal membranes; assay type: cell membranes, Membrane
T1 sequence (P61169 whole entry): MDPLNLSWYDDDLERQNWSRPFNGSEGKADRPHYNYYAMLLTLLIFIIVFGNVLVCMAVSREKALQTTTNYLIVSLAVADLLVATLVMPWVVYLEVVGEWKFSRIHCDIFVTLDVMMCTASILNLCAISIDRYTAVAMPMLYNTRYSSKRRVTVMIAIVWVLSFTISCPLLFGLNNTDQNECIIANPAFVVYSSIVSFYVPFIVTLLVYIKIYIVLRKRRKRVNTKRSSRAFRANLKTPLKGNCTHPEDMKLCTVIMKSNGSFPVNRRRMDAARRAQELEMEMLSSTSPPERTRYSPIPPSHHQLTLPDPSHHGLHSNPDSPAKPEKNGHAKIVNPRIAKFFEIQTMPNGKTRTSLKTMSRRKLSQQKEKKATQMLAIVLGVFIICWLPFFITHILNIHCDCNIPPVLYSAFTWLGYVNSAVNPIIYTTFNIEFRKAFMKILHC

D(2) dopamine receptor [2] = biological target: T1, D(2) dopamine receptor; assay: Inhibition of [3H]haloperidol binding for Dopamine receptor D2 in rat striatal membranes. (36%inhibition at 10 e-6 M); assay type: cell membranes, Membrane
Rattus norvegicus [3] = assay: Reversal of reserpine-induced depression in rat after subcutaneous administration; assay type: functional
Procedure, shortened: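 Rats were pretreated with reserpine 5 mg/kg 24 h before testing, then given drug sc. Locomotor activity was recorded for 30 min starting immediately after dosing.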

Rattus norvegicus [4] = assay: Inhibition of locomotor activity was determined after oral administration in rat; assay type: functional
Procedure, shortened: (§1)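 Spontaneous exploratory locomotor activity was scored, with motor coordination (ataxia) checked in the same test. ED50 came from four to six doses, with 5–12 animals per dose.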

D(2) dopamine receptor [5] = biological target: T1, D(2) dopamine receptor; assay: Inhibition of [3H]haloperidol binding for Dopamine receptor D2 in rat striatal membranes. (2% inhibition at 10 e-6 M); assay type: cell membranes, Membrane
Mus musculus = assay: Inhibition of locomotor activity was determined after intraperitoneal administration in mouse; assay type: functional; conditions: ip; procedure, shortened: as §1
Rattus norvegicus [6] = assay: Percent of animals showing stereotyped behavior in rats at the dose 0.3 mg/kg; assay type: functional
D(2) dopamine receptor [7] = biological target: T1, D(2) dopamine receptor; assay: Inhibition of [3H]haloperidol binding for Dopamine receptor D2 in rat striatal membranes.; assay type: cell membranes, Membrane
Rattus norvegicus [8] = assay: Percent inhibition of dopamine neuronal firing in substantia nigra of anesthetized rats after (ip) administration at 2.5 mg/kg; assay type: functional
Rattus norvegicus [9] = assay: Decrease of DOPA formation effected by 30 mg/kg administered intraperitoneally in the striatum of GBL-treated rats; assay type: functional; conditions: ip, route intraperitoneal
Procedure, shortened: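 Male Long-Evans rats dosed ip 1 h before sacrifice. GBL 750 mg/kg ip given 30 min and NSD 1015 100 mg/kg ip given 25 min before sacrifice. Striatal DOPA measured by HPLC with electrochemical detection. Decrease in DOPA formation at 30 mg/kg ip, n = 4 or 5.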

D(2) dopamine receptor [10] = biological target: T1, D(2) dopamine receptor; assay: Inhibition of [3H]haloperidol binding for Dopamine receptor D2 in rat striatal membranes. (15% inhibition at 10 e-6 M); assay type: cell membranes, Membrane
D(2) dopamine receptor [11] = biological target: T1, D(2) dopamine receptor; assay: Inhibition of [3H]haloperidol binding for Dopamine receptor D2 in rat striatal membranes. (25% inhibition at 10 e-6 M); assay type: cell membranes, Membrane
Rattus norvegicus [12] = assay: Inhibition of locomotor activity was determined after (sc) administration in rat (40% inhibition was determined at 3 mg/kg); assay type: functional, organism-based; parameters: dose 3 mg/kg
Rattus norvegicus [13] = assay: Inhibition of locomotor activity was determined after oral administration at a dose of 1 mg/kg in rat; assay type: functional
D(1A) dopamine receptor = D(1A) dopamine receptor (Rattus norvegicus, UniProt P18901); assay: Inhibition of binding of [3H]SCH-23390 to Dopamine receptor D1 was determined
D(1A) dopamine receptor, sequence (P18901 whole entry): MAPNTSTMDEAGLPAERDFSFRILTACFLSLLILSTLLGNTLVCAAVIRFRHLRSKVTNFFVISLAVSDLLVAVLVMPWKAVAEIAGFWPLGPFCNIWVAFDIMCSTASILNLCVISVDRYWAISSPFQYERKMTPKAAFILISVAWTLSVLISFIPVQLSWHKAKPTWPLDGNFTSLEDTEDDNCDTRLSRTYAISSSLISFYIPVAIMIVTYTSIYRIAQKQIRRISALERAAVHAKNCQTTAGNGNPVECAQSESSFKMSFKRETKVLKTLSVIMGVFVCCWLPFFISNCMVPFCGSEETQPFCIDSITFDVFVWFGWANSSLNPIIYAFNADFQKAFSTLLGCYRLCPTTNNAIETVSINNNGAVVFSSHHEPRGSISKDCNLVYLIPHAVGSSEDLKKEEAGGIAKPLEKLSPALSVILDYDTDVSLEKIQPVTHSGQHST
Procedure, shortened: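 D1 binding was displaced from [3H]SCH23390. IC50 was fitted by nonlinear regression from four or five concentrations.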

Rattus norvegicus [14] = assay: Reversal of 6-hydroxydopamine induced depression in lesioned rats after dosing for a period of 30 minutes; assay type: functional; conditions: 0.5 h
Procedure, shortened: (§2)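 Rats received 6-OHDA 200 μg icv plus pargyline 50 mg/kg ip and desmethylimipramine 25 mg/kg ip at least 1 month earlier, giving about 90% brain DA depletion. Drug was given sc and locomotion recorded for 30 min from dosing. ED200 is the dose doubling activity versus unlesioned controls, estimated from three or four doses with six animals per dose.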

Rattus norvegicus [15] = assay: Percent of animals showing stereotyped behavior in rats at 3 mg/kg; assay type: functional
Rattus norvegicus [16] = assay: Inhibition of locomotor activity was determined after oral administration in rat(50% inhibition at 3 mg/kg); assay type: functional
Rattus norvegicus [17] = assay: Reversal of 6-hydroxydopamine induced depression in lesioned rats was determined after dosing for a period of 30 minutes; assay type: functional; conditions: 0.5 h; procedure, shortened: as §2
Rattus norvegicus [18] = assay: Percent of rats showing stereotyped behavior at the dose at 3 mg/kg dose level; assay type: functional
Rattus norvegicus [19] = assay: Percent inhibition of dopamine neuronal firing in substantia nigra of anesthetized rats after (ip) administration at 2.5 mg/kg
Rattus norvegicus [20] = assay: Decrease of DOPA formation effected by 30 mg/kg administered intraperitoneally in the striatum of GBL-treated rats; conditions: at 30 mg/kg
D(2) dopamine receptor [21] = biological target: T1, D(2) dopamine receptor; assay: Inhibition of [3H]haloperidol binding for Dopamine receptor D2 in rat striatal membranes. (41% inhibition at 10 e-6 M); assay type: cell membranes, Membrane
[22] = Rattus norvegicus, sc, read-out: ED50

| SMILES | IC50 (D(2) dopamine receptor [1]) [nM] | IC50 (D(2) dopamine receptor [7]) [nM] | ED50 (Rattus norvegicus [3]; [22]) [mg/kg] | ED50 (Rattus norvegicus [4]) | further results |
| --- | --- | --- | --- | --- | --- |
| CCCN1CCCC(c2cccc(O)c2)C1 (racemic) | – | – | 30 | 3 mg/kg | – |
| CCCN1CCC=C(c2cnc(N)s2)C1 | – | – | – | – | IC50 (D(2) dopamine receptor [5]): > 1000 nM; ED50 (Mus musculus): 19.1 mg/kg |
| CN1CCc2cccc3c2[C@H]1Cc1ccc(O)c(O)c1-3 [APOMORPHINE] | – | – | 0.1 | – | Animals (Rattus norvegicus [6]): 100% |
| Cl.Cl.Nc1nc(C2=CCCN(CCc3ccccc3)C2)cs1 | 911 | 1080 | 5.8 | 33.6 mg/kg | – |
| CCCN1CCCC(c2csc(N)n2)C1.Cl.Cl (stereo unspecified) | – | – | – | 18.9 mg/kg | inhibition in vivo at 30 mg/kg (Rattus norvegicus [9]): 55%; IC50 (D(2) dopamine receptor [10]): > 1000 nM |
| CCCCN1CCC=C(c2csc(NC)n2)C1.Cl.Cl | – | – | – | 16.7 mg/kg | IC50 (D(2) dopamine receptor [11]): > 1000 nM; ED50 (Mus musculus): 4.4 mg/kg |
| CCCN1CCCC(c2cccc(O)c2)C1 (stereo unspecified) [listing 1 of 2 here] | – | – | – | – | ED50 (Rattus norvegicus [12]): inactive |
| CCCN1CCCC(c2cccc(O)c2)C1 (stereo unspecified) [listing 2 of 2 here] | – | – | – | – | ED50 (Rattus norvegicus [3]): 30 mg/kg |
| CCCN1CCC=C(c2csc(NC)n2)C1 | > 10000 | – | – | – | IC50 (D(2) dopamine receptor [11]): > 1000 nM |
| CCCN1CCC=C(c2csc(C)n2)C1.Cl.Cl | – | – | – | – | IC50 (D(2) dopamine receptor [21]): > 1000 nM; ED50 (Mus musculus): > 30 mg/kg |

The next lines start with results.

| IC50 (D(2) dopamine receptor [1]) [nM] | IC50 (D(2) dopamine receptor [7]) [nM] | SMILES | ED50 (Rattus norvegicus [3]; [22]) [mg/kg] | ED50 (Rattus norvegicus [4]) | further results |
| --- | --- | --- | --- | --- | --- |
| 5330 | – | CCCCCCN1CCC=C(c2csc(N)n2)C1.Cl.Cl | > 30 | – | IC50 (D(2) dopamine receptor [2]): > 1000 nM |
| 3980 | 2120 | CCCCN1CCC=C(c2csc(N)n2)C1.Cl.Cl | > 30 | 5.4 mg/kg | inhibition in vivo at 2.5 mg/kg (Rattus norvegicus [8]): 0%; inhibition in vivo at 30 mg/kg (Rattus norvegicus [9]): 0% |
| 5130 | 2170 | CCCCCCCN1CCC=C(c2csc(N)n2)C1.Cl.Cl | > 30 | > 30 mg/kg | – |
| 257 | 440 | C=CCN1CCC=C(c2csc(N)n2)C1 | 8.7 | – | inhibition in vivo at 2.5 mg/kg (Rattus norvegicus [8]): 100%; inhibition in vivo at 1 mg/kg (Rattus norvegicus [13]): 30%; IC50 (D(1A) dopamine receptor): > 50000 nM; ED200 (Rattus norvegicus [14]): 0.3 mg/kg; ED50 (Mus musculus): 2.8 mg/kg; Animals (Rattus norvegicus [15]): 100%; inhibition in vivo at 30 mg/kg (Rattus norvegicus [9]): 100% |
| 596 | 958 | CCCN1CCC=C(c2csc(N)n2)C1 | > 30 | – | inhibition in vivo at 2.5 mg/kg (Rattus norvegicus [8]): 100%; ED50 at 3 mg/kg (Rattus norvegicus [16]): 3 mg/kg; ED200 (Rattus norvegicus [17]): 0.4 mg/kg; IC50 (D(1A) dopamine receptor): > 50000 nM; Animals (Rattus norvegicus [18]): 100%; inhibition in vivo at 30 mg/kg (Rattus norvegicus [9]): 100% |
| 6400 | 1850 | Br.Br.CCCCCN1CCC=C(c2csc(N)n2)C1 | > 30 | 15.6 mg/kg | ED50 (Mus musculus): 4.1 mg/kg; inhibition in vivo at 30 mg/kg (Rattus norvegicus [9]): 0% |
| – | 1040 | CN1CCC=C(c2csc(N)n2)C1.Cl.Cl | > 30 | inactive | inhibition (Rattus norvegicus [19]): 100%; inhibition (Rattus norvegicus [20]): 100% |
| 411 | 945 | CCN1CCC=C(c2csc(N)n2)C1 | > 30 | inactive | inhibition (Rattus norvegicus [19]): 96%; inhibition (Rattus norvegicus [20]): 92% |
